1 compound from paper PMC8028158 (ACS Omega, 2021) can be followed below.

For one assay, the target named is T1, TRPC6 (Mus musculus, UniProt Q61143).
T1 sequence (Q61143 1-930): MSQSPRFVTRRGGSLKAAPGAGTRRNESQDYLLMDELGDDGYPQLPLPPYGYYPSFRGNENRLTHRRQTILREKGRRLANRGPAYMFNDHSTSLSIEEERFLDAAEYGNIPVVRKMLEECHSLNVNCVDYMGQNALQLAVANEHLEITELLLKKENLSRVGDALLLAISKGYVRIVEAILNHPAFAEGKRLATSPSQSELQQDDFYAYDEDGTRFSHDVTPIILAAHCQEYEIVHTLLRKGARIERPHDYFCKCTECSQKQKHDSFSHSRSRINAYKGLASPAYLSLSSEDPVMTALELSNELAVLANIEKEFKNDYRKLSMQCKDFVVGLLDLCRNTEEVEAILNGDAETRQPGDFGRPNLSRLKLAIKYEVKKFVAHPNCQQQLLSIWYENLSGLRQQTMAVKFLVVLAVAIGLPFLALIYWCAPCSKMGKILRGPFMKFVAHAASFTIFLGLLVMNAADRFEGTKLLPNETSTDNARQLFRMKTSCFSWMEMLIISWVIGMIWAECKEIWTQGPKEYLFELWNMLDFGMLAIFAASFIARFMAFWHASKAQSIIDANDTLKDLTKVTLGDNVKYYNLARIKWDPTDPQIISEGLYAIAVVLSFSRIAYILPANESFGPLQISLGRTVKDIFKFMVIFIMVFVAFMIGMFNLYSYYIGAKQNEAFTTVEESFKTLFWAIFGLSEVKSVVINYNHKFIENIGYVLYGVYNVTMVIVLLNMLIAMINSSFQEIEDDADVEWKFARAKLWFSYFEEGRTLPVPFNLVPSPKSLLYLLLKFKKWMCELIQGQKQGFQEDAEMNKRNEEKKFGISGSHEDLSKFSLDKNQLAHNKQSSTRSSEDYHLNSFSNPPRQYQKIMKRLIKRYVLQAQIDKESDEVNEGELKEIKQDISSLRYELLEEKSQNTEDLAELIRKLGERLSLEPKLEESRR
Description: Whole-cell voltage clamp of TRPC6 currents evoked by GSK1702934A. The class given is cell-based. The gist of the method:
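TRPC6-expressing HEK293 cells were recorded with voltage ramps to obtain current–voltage relationships. Current was activated by GSK1702934A (1 μM) and test compound was applied at varying concentrations. IC50 was derived from a Hill-equation fit of the concentration-response curve.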

For the next assay, the system named is AGS cells. Kind of assay: MTT cell viability assay, AGS. Format: cell-based, human. To be noted: Homo sapiens, AGS, 72 h, read-out: IC50 cell proliferation, AGS. The gist of the method: (§1)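 Cells were seeded at 2000 per well, incubated overnight and exposed to test compound for 72 h. MTT was added for 4 h, formazan was dissolved in DMSO and absorbance was read at 570 nm. Viability was normalized to untreated wells, giving mean ± SEM of three trials. IC50 was calculated from relative survival.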
A general note: Formazan colour is commonly taken as a measure of viable cells.

Assay [1] has as its system MKN-45 cells. Description: Wound-healing migration assay. As to conditions: 5 μM, 24 h. Format: cell-based, human. Summed up: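 MKN-45 cells were seeded and cultured overnight, then scratched with a pipette tip and treated with test compound. The wound was imaged at 0 and 24 h. The width of the cell-free zone was measured at six positions, and relative migration distance was calculated. A positive-control compound was run alongside.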

A further assay addresses TRPA1 (Homo sapiens, UniProt O75762). Kind of assay: Selectivity Ca2+ assay in TRPA1-expressing HEK293 cells. To be noted: 1s 50 μM; Fluo-8. Format: cell-based.
Another assay has as its target T2, TRPV3 (Homo sapiens, UniProt Q8NET8).
T2 sequence (Q8NET8 1-790): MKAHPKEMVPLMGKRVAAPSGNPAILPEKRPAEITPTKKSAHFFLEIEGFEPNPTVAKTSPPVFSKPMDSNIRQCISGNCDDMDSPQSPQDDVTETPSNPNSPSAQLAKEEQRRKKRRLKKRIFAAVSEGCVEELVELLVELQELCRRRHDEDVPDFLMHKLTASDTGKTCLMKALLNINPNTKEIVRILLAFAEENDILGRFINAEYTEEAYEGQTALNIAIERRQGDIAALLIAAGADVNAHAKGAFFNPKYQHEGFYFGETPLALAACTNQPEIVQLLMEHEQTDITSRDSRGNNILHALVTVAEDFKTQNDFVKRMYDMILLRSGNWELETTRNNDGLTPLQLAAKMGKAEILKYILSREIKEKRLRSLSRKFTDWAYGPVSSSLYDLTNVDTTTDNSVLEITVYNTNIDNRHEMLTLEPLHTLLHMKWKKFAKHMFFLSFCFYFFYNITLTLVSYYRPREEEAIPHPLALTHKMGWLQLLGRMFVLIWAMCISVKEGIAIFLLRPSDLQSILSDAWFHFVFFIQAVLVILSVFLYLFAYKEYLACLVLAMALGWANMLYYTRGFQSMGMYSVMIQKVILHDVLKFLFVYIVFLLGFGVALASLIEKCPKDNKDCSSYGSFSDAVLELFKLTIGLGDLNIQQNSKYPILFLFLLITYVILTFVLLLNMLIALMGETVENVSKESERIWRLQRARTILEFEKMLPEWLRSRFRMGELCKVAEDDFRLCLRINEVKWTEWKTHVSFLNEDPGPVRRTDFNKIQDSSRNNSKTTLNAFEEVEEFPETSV
Kind of assay: Selectivity Ca2+ assay in TRPV3-expressing HEK293 cells. Format: cell-based. To be noted: 1s 50 μM; Fluo-8.

The test system of assay [2] is MKN-45 cells. Description: MTT cell viability assay, MKN-45. The class given is cell-based, human. To be noted: Homo sapiens, MKN-45, 72 h, read-out: IC50 cell proliferation, MKN-45. Summed up:
as §1

Assay [3] concerns MKN-45 cells. Kind of assay: Boyden chamber / Transwell cell migration assay. The class given is cell-based, human. As to conditions: 24 h. The gist of the method:
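MKN-45 cells in serum-free medium were seeded with test compound on uncoated Transwell membranes (8 μm pores), with complete medium containing 10% FBS in the lower chamber, and left to migrate for 24 h. Cells on the upper surface were removed. Cells on the underside were fixed, stained with crystal violet and counted in six random fields. A positive-control compound was run alongside.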

Chain of TRPA1 (O75762 whole entry, species assumed): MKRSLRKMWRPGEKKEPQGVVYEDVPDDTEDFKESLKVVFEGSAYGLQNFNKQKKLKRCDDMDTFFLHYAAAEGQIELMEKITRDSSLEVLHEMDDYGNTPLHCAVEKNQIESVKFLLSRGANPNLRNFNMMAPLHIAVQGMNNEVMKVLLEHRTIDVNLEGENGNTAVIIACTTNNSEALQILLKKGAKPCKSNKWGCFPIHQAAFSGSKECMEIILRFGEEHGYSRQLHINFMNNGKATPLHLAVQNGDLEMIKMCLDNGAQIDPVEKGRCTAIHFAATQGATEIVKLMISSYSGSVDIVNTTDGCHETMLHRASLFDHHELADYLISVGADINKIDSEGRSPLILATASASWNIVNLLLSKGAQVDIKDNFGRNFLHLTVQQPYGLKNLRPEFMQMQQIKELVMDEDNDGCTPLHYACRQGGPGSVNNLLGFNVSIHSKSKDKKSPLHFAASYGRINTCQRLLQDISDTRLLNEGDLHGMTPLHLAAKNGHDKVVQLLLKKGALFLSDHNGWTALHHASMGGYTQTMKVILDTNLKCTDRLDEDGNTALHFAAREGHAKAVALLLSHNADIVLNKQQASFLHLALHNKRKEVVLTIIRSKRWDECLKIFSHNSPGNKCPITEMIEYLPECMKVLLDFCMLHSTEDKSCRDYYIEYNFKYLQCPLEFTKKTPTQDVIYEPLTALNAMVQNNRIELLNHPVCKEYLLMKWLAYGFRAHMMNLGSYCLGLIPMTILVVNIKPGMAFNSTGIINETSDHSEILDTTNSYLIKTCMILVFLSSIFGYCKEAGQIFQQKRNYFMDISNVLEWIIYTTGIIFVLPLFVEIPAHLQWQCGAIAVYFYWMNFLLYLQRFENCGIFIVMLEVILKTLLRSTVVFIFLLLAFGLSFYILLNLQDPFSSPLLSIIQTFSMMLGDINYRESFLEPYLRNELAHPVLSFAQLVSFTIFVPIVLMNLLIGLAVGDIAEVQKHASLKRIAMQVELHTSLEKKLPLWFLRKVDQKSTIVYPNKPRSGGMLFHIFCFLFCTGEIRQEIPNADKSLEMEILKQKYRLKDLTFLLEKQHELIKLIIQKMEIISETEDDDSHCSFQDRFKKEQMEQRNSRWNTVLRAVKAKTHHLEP

For `COc1cccc2sc(N(CCN(C)C)C(=O)c3ccc4c(c3)CCCC4)nc12` [Compound 1s, N-(2-(dimethylamino)ethyl)-N-(4-methoxybenzo[d]thiazol-2-yl)-5,6,7,8-tetrahydronaphthalene-2-carboxamide], the IC50 against TRPC6 was 4.19 ± 0.04 µM; in the assay with AGS cells, 12 ± 1.01 µM; in the assay on MKN-45 cells [2], 8 ± 0.51 µM. For the same compound, at TRPC6 (evoked by GSK1702934A 1 μM, whole-cell voltage clamp), the “Effect on TRPC6 currents” value is given as “immediately suppressed”. For the same compound, the “MKN-45 cell migration (wound healing)” value in the assay on MKN-45 cells [1] is recorded as “inhibited the MKN-45 cell migration”. Moreover, the “Effect on agonist-induced Ca2+ response, TRPA1” value on TRPA1 is “did not significantly affect”. The “Effect on agonist-induced Ca2+ response, TRPV3” value on TRPV3 is on record as “did not significantly affect”. In the assay on MKN-45 cells [3], the “MKN-45 cell invasion (movement through the pores toward chemoattractant)” value was “inhibited”.
